Data set [1] can be described thus: Selectivity index, ratio of TC50 for african green monkey Vero cells to IC50 for Coxsackievirus B5 infected in african green monkey Vero cells. Format: toxicity, cell-based. The following applies: read-out: Selectivity Index. The method, boiled down:
(§1)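 SI is calculated as TC50 (50% inhibition of Vero cell growth) divided by IC50 (50% inhibition of the respective CVB subtype's growth, from the CPE assay in Vero cells, ribavirin as positive control).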

The nature of data set [2]: Selectivity index, ratio of TC50 for african green monkey Vero cells to IC50 for Coxsackievirus B6 infected in african green monkey Vero cells. Type of data set: toxicity, cell-based. The following applies: read-out: Selectivity Index. Summed up:
as §1

Data set [3] can be described thus: Cytotoxicity against african green monkey Vero cells assessed as inhibition of cell growth after 24 hrs by CPE assay. Type of data set: cell-based. The following applies: chlorocebus sabaeus, read-out: TC50.
Data set [4] in a line: Selectivity index, ratio of TC50 for african green monkey Vero cells to IC50 for Coxsackievirus B3 infected in african green monkey Vero cells. Format: toxicity, cell-based. The following applies: read-out: Selectivity Index. The method, boiled down: as §1
Data set [5] concerns Coxsackievirus. As to the kind of experiment: Antiviral activity against Coxsackievirus B1 infected in african green monkey Vero cells assessed as reduction in viral-induced cytopathic effect. Type of data set: functional, organism-based. The method, boiled down: (§2)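 Vero (African green monkey kidney) cells were infected with the CVB subtype and scored by viral cytopathogenic effect (CPE) reduction, with ribavirin as the positive control. IC50 is the concentration that inhibits CVB growth by 50%.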
A general note: Cytopathic effects are the visible damage that an infection or toxin causes in cultured cells.

The nature of data set [6]: Selectivity index, ratio of TC50 for african green monkey Vero cells to IC50 for Coxsackievirus B1 infected in african green monkey Vero cells. Type of data set: toxicity, cell-based. The following applies: read-out: Selectivity Index. The method, boiled down: as §1
Data set [7] concerns Coxsackievirus. Nature of the data set: Antiviral activity against Coxsackievirus B6 infected in african green monkey Vero cells assessed as reduction in viral-induced cytopathic effect. Format: functional, organism-based. The method, boiled down:
as §2

Data set [8] deals with Coxsackievirus. Nature of the data set: Antiviral activity against Coxsackievirus B5 infected in african green monkey Vero cells assessed as reduction in viral-induced cytopathic effect. Type of data set: functional, organism-based. The method, boiled down:
as §2

Data set [9] concerns Coxsackievirus. Nature of the data set: Antiviral activity against Coxsackievirus B3 infected in african green monkey Vero cells assessed as reduction in viral-induced cytopathic effect. Type of data set: functional, organism-based. Summed up:
as §2

Data set [10] concerns Coxsackievirus. As to the kind of experiment: Antiviral activity against Coxsackievirus B2 infected in african green monkey Vero cells assessed as reduction in viral-induced cytopathic effect. Type of data set: functional, organism-based. The method, boiled down:
as §2

A short description of data set [11]: Selectivity index, ratio of TC50 for african green monkey Vero cells to IC50 for Coxsackievirus B2 infected in african green monkey Vero cells. Type of data set: toxicity, cell-based. The following applies: read-out: Selectivity Index. The method, boiled down: as §1

For orientation: IC50 means the concentration at which inhibition is half-maximal.

For the molecule `COC(=O)C/C=C\[C@@H]1[C@H]2CCCN3CCC[C@@H](CN1S(=O)(=O)c1cccc(C#N)c1)[C@@H]23`, the selectivity ratio in [1] is 46.7; in data set [2], 174; in data set [4], 177; in [6] it was 188; in data set [11], 38.9. In addition, the CC50 at 24 h in data set [3] amounted to 543 µM. For the same molecule, the IC50 in the data set with Coxsackievirus [5] turned out to be 2.6 µM; with Coxsackievirus [7] it was 2.81 µM; in the data set on Coxsackievirus [8], 10.5 µM; with Coxsackievirus [9], 3.07 µM; with Coxsackievirus [10], 12.6 µM.
With `O=[N+]([O-])c1ccccc1S(=O)(=O)N1C[C@@H]2CCCN3CCC[C@@H]([C@H]23)[C@H]1/C=C\CCO`, the selectivity ratio in data set [1] came to 46.8; in data set [2], 276; in [4] it was 153; in data set [6], 116; in [11] it was 117. Also, in data set [3], the CC50 at 24 h came out at 354 µM. The IC50 came to 1.46 µM in the data set on Coxsackievirus [5]; 0.62 µM with Coxsackievirus [7]; 3.63 µM with Coxsackievirus [8]; 2.31 µM in the data set on Coxsackievirus [9]; 1.44 µM in the data set with Coxsackievirus [10].
As to `COC(=O)CCC[C@@H]1[C@H]2CCCN3CCC[C@@H](CN1S(=O)(=O)c1cccc(C(F)(F)F)c1)[C@@H]23`, the selectivity ratio in data set [2] was 139; in [4] it was 92.4; in data set [6], 144; in data set [11], 16.7. The CC50 at 24 h in data set [3] worked out at 193 µM. The IC50 with Coxsackievirus [5] was determined as 1.28 µM; in the data set with Coxsackievirus [7] it was 0.44 µM; in the data set with Coxsackievirus [9], 1.98 µM; with Coxsackievirus [10], 7.61 µM.
Consider `O=[N+]([O-])c1ccccc1S(=O)(=O)N1C[C@@H]2CCCN3CCC[C@@H]([C@H]23)[C@H]1CCCCO`, for which the CC50 at 24 h in [3] turned out to be 244 µM. For the same molecule, the selectivity ratio in [4] turned out to be 6.8. Further, the 50% inhibitory concentration (IC50) with Coxsackievirus [9] came to 35.7 µM.
In the case of `NC(=O)c1ncn([C@@H]2O[C@H](CO)[C@@H](O)[C@H]2O)n1` [RIBAVIRIN], the CC50 at 24 h in data set [3] was determined as 8200 µM. Moreover, the IC50 in the data set with Coxsackievirus [5] came to 1950 µM; in the data set with Coxsackievirus [7], 1710 µM; with Coxsackievirus [8], 911 µM; in the data set on Coxsackievirus [9], 695 µM; in the data set on Coxsackievirus [10], 2100 µM.

These data come from ChEMBL document CHEMBL3425484, “Novel N-benzenesulfonyl sophocarpinol derivatives as coxsackie B virus inhibitors” (ACS Med Chem Lett, 2015).
